Measured values: ChEMBL document CHEMBL3297649, “Structure-activity relationships of privileged structures lead to the discovery of novel biased ligands at the dopamine D₂ receptor” (J Med Chem, 2014)
Active and inactive are the calls of the source. No cut-off for these calls is given here.

Columns and labels:
[1] = target: T1, D(2) dopamine receptor (Homo sapiens, UniProt P14416); assay: Partial agonist activity at human D2L receptor expressed in FlpIn CHO cells assessed as induction of ERK1/2 phosphorylation by AlphaScreen assay relative to dopamine; format: cell-based
T1 sequence (P14416 whole entry): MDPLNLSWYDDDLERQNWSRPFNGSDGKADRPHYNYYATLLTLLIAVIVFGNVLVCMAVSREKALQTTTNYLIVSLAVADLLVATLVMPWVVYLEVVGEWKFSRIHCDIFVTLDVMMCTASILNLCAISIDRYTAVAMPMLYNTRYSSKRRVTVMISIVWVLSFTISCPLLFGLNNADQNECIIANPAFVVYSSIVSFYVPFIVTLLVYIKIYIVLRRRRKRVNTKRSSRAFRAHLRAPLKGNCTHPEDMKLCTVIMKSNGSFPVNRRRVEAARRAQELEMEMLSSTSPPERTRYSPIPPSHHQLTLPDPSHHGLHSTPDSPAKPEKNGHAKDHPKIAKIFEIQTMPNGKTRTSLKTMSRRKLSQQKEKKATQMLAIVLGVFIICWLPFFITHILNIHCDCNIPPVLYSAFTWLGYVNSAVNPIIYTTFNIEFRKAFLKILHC
Outline: (§1)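 Stable human D2L FlpIn CHO cells serum-starved overnight, then given concentration series of agonist at 37 °C for 5–10 min, the per-compound peak time from time-course runs. Lysed with SureFire buffer and pERK1/2 detected by AlphaScreen. Three-parameter logistic fit gives pEC50; Emax as % of maximal dopamine response. Three to four experiments in duplicate.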

[2] = target: T1, D(2) dopamine receptor; assay: Partial agonist activity at human D2L receptor expressed in FlpIn CHO cells assessed as induction of ERK1/2 phosphorylation by AlphaScreen assay; format: cell-based; outline: as §1
[3] = target: T1, D(2) dopamine receptor; assay: Displacement of [3H]spiperone from human D2L receptor expressed in FlpIn CHO cell membrane after 3 hrs by liquid scintillation counting analysis; format: cell membranes
Outline: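 Membranes from D2L FlpIn CHO cells, 3 μg, with 0.05 nM [3H]spiperone, 100 μM GppNHp and varied competitor in 20 mM HEPES, 100 mM NaCl, 6 mM MgCl2, 1 mM EGTA, 1 mM EDTA, pH 7.4, 3 h at 37 °C. Filtered on GF/B, washed in ice-cold saline, counted by liquid scintillation. Three experiments in duplicate.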

[4] = Retention time of the compound by HPLC analysis; format: physicochemical
Outline: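 Reverse-phase C8 column, 0.1% TFA/water vs 0.1% TFA/80% MeOH; 100% A 10 min, 80% B over 2 min, back to 100% A over 10 min; 1 mL/min, detection at 214 nm.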

[5] = target: T1, D(2) dopamine receptor; assay: Agonist activity at human D2L receptor expressed in FlpIn CHO cells assessed as induction of ERK1/2 phosphorylation at 10 uM by AlphaScreen assay; format: cell-based
Outline: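 Time-course ERK1/2 phosphorylation screen at 10 μM in FlpIn CHO cells stably expressing human D2L, seeded 50 000 cells/well, serum-starved overnight. Compounds applied at 37 °C over a time course to find peak stimulation time. Stimulation stopped by SureFire lysis, 5 min shaking at room temperature, lysate read by AlphaScreen.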

[6] = target: T1, D(2) dopamine receptor; conditions: CHO, at 10 µM
[7] = target: T1, D(2) dopamine receptor; assay: Antagonist activity at human D2L receptor expressed in FlpIn CHO cells assessed as inhibition of dopamine-induced ERK1/2 phosphorylation treated for 30 mins prior to dopamine stimulation for 5 mins by AlphaScreen assay; format: cell-based
Outline: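 D2L-FlpIn CHO cells serum-starved overnight. Compound serial dilutions preincubated 30 min at 37 °C, then 10 nM dopamine added for 5 min. Lysed in SureFire buffer, pERK1/2 read by AlphaScreen. pIC50 is the mean of three to four separate experiments run in duplicate.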

[8] = target: T1, D(2) dopamine receptor; assay: Competitive antagonist activity at human D2L receptor expressed in FlpIn CHO cells assessed as inhibition of dopamine-induced ERK1/2 phosphorylation treated for 30 mins prior to dopamine stimulation for 5 mins by AlphaScreen assay; format: cell-based
Outline: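 Human D2L FlpIn CHO cells serum-starved overnight. Inhibitor at a range of dilutions for 30 min at 37 °C, then 10 nM dopamine for 5 min. Lysed; phospho-ERK1/2 detected by AlphaScreen. pIC50 taken from inhibition curves; three to four experiments in duplicate.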

[9] = target: T1, D(2) dopamine receptor; conditions: CHO
[10] = target: T1, D(2) dopamine receptor; conditions: CHO; remark: listed apart in the source
[11] = target: T1, D(2) dopamine receptor; conditions: CHO; remark: listed apart in the source
[12] = target: T1, D(2) dopamine receptor; conditions: CHO; remark: listed apart in the source
[13] = target: T1, D(2) dopamine receptor; assay: Agonist activity at human D2L receptor expressed in FlpIn CHO cells assessed as induction of ERK1/2 phosphorylation by AlphaScreen assay relative to dopamine; format: cell-based
Outline: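 FlpIn CHO cells stably expressing human D2L receptor, seeded at 50 000 cells/well, serum-starved overnight. Ligands added at 37 °C for 5−10 min, time set per ligand from prior time-course runs. Lysed in SureFire buffer; phospho-ERK1/2 read by AlphaScreen. Curves fitted to three-parameter logistic; Emax as % of dopamine maximum. Three to four experiments in duplicate.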

[14] = target: T1, D(2) dopamine receptor; assay: Agonist activity at human D2L receptor expressed in FlpIn CHO cells assessed as inhibition of forskolin-stimulated cAMP production treated for 30 mins by AlphaScreen assay relative to dopamine; format: functional, cell-based
Outline: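 D2L-expressing FlpIn CHO cells grown overnight, then preincubated 45 min in HBSS stimulation buffer (1 mg/mL BSA, 0.5 mM IBMX, 5 mM HEPES, pH 7.4). Agonist and 300 nM forskolin added together for 30 min at 37 °C. Stopped with ice-cold ethanol, dried, lysed in detection buffer; cAMP measured by AlphaScreen. Operational-model fit gives log(τ/KA); n = 4.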

[15] = target: T1, D(2) dopamine receptor; assay: Agonist activity at human D2L receptor expressed in FlpIn CHO cells assessed as inhibition of forskolin-stimulated cAMP production treated for 30 mins by AlphaScreen assay; format: functional, cell-based
[16] = target: T1, D(2) dopamine receptor; assay: Agonist activity at human D2L receptor expressed in FlpIn CHO cells assessed as induction of ERK1/2 phosphorylation by AlphaScreen assay; format: cell-based

Work on `COc1ccccc1N1CCN(CCCCCCNC(=O)c2sc3nc(OC)c(Cl)c(C)c3c2N)CC1` yielded an Emax [1] of 14%, an EC50 [2] of 5.49 nM and a Ki [3] of 0.6 nM.
In the case of `CC(C)(C)OC(=O)NCCN1CCC(O)(c2ccc(Cl)cc2)CC1`, the Retention_time [4] is reported as 7.68 min, the Activity [5] is reported as “inactive” and the Ki [3] is reported as 2750 nM.
In the case of `COc1ccccc1N1CCNCC1`, the inhibition [6] is reported as “Active”, the IC50 [7] is reported as > 1000 nM and the pIC50 ([7]; cho) is reported as < 6. The Ki [3] was 4110 nM, the Kb [8] was 479 nM and the pKb [8] was 6.32.
With `OC1(c2ccc(Cl)cc2)CCNCC1` the Ki [3] was 9090 nM.
`Cc1cc(C)c2c(N)c(C(=O)NCCCCCN3CCC(O)(c4ccc(Cl)cc4)CC3)sc2n1` showed a Ki [3] of 1980 nM.
In the case of `CC(C)(C)OC(=O)NCCCN1CCC(O)(c2ccc(Cl)cc2)CC1`, the Activity [5] is reported as “inactive” and the Ki [3] is reported as 1350 nM.
In the case of `Clc1cccc(N2CCNCC2)c1Cl`, the Ki [3] is reported as 1160 nM.
Work on `COc1ccccc1N1CCN(CCCCCNC(=O)OC(C)(C)C)CC1` yielded a pKA [9] of 8.77, an Emax [1] of 19% and a pKA [10] of 7.06. It also gave a Retention_time [4] of 10.43 min, an EC50 [2] of 1.43 nM and a log(activity) [11] of -0.67. The log(activity) [12] was 0.19, the Activity [5] was “inactive” and the Ki [3] was 12.1 nM.
`COc1ccccc1N1CCN(CCCCNC(=O)c2sc3nc(OC)c(Cl)c(C)c3c2N)CC1` gave a Retention_time [4] of 9.3 min, a Ki [3] of 6.3 nM and a Kb [8] of 490 nM. It also gave a pKb [8] of 6.31.
For `COc1ccccc1N1CCN(CCNC(=O)c2sc3nc(OC)c(Cl)c(C)c3c2N)CC1`, the Ki [3] was 48.3 nM, the Kb [8] was 355 nM and the pKb [8] was 6.45.
For `Cc1cc(C)c2c(N)c(C(=O)NCCCCN3CCC(O)(c4ccc(Cl)cc4)CC3)sc2n1`, the Ki [3] was 2250 nM.
For `COc1ccccc1N1CCN(CCCNC(=O)c2sc3nc(OC)c(Cl)c(C)c3c2N)CC1`, the Ki [3] was 19.5 nM, the Kb [8] was 741 nM and the pKb [8] was 6.13.
Work on `Cc1cc(C)c2c(N)c(C(=O)NCCN3CCC(O)(c4ccc(Cl)cc4)CC3)sc2n1` yielded a Retention_time [4] of 8.06 min and a Ki [3] of 910 nM.
`CC(C)(C)OC(=O)NCCCCCN1CCN(c2cccc(Cl)c2Cl)CC1` showed a pKA [9] of 7.14, a pKA [10] of 7.73 and a Retention_time [4] of 10.43 min. For the same molecule, the log(activity) [11] was -0.51, the log(activity) [12] was 0.43 and the Ki [3] was 42.6 nM.
Molecule `Cc1cc(C)c2c(N)c(C(=O)NCCCCCCN3CCC(O)(c4ccc(Cl)cc4)CC3)sc2n1` has a Retention_time [4] of 8.39 min and a Ki [3] of 975 nM.
In the case of `COc1ccccc1N1CCN(CCCCCCNC(=O)OC(C)(C)C)CC1`, the inhibition [6] is reported as “Active”, the IC50 [7] is reported as 3.98 nM and the Ki [3] is reported as 74.8 nM.
With `Cc1cc(C)c2c(N)c(C(=O)NCCCN3CCC(O)(c4ccc(Cl)cc4)CC3)sc2n1` the Ki [3] was 1700 nM.
For `COc1ccccc1N1CCN(CCCCNC(=O)OC(C)(C)C)CC1`, the Emax [1] was 13%, the EC50 [2] was 0.6 nM and the Activity [5] was “inactive”. For the same molecule, the Ki [3] was 18.9 nM.
With `CC(C)(C)OC(=O)NCCCCCN1CCC(O)(c2ccc(Cl)cc2)CC1` the Activity [5] was “inactive” and the Ki [3] was 2050 nM.
`Cc1cc(C)c2c(N)c(C(=O)NCCCCCN3CCN(c4cccc(Cl)c4Cl)CC3)sc2n1` showed a pKA [9] of 7.9, a pKA [10] of 9 and a Retention_time [4] of 10.13 min. The Emax [13] was 13%, the log(activity) [11] was -0.78 and the Emax [14] was 50%. For the same molecule, the EC50 [15] was 0.3 nM, the log(activity) [12] was -0.06 and the Ki [3] was 11.2 nM. For the same molecule, the EC50 [16] was 13.2 nM.
In the case of `CC(C)(C)OC(=O)NCCCCCCN1CCC(O)(c2ccc(Cl)cc2)CC1`, the Retention_time [4] is reported as 8.77 min, the Activity [5] is reported as “inactive” and the Ki [3] is reported as 902 nM.
Work on `COc1nc2sc(C(=O)NCCCCCN3CCN(c4cccc(Cl)c4Cl)CC3)c(N)c2c(C)c1Cl` yielded a pKA [9] of 7.1, a Ka [10] of 58.9 nM and a pKA [10] of 6.89. For the same molecule, the Retention_time [4] was 11.66 min, the Emax [13] was 17% and the log(activity) [11] was -0.65. For the same molecule, the Emax [14] was 71%, the log(activity) [12] was 0.28 and the Ki [3] was 15.5 nM. The EC50 [16] was 87.6 nM.
For `NCCc1ccc(O)c(O)c1`, the pKA [9] was 7.98 and the log(activity) [11] was 0.79.
With `COc1ccccc1N1CCN(CCCCCNC(=O)c2sc3nc(C)cc(C)c3c2N)CC1` the pKA [10] was 8.84, the Retention_time [4] was 8.89 min and the Emax [14] was 33%. The log(activity) [12] was -0.42 and the Ki [3] was 9.1 nM.
`COc1ccccc1N1CCN(CCCCCNC(=O)c2sc3nc(OC)c(Cl)c(C)c3c2N)CC1` showed a pKA [9] of 8.86, an Emax [1] of 17% and a pKA [10] of 7.47. The Retention_time [4] was 9.84 min, the EC50 [2] was 2.69 nM and the log(activity) [11] was -0.65. For the same molecule, the log(activity) [12] was -0.26 and the Ki [3] was 3.5 nM.
With `CC(C)(C)OC(=O)NCCCCN1CCC(O)(c2ccc(Cl)cc2)CC1` the Activity [5] was “inactive” and the Ki [3] was 2110 nM.
In the case of `COc1ccccc1N1CCN(CCCNC(=O)OC(C)(C)C)CC1`, the Emax [1] is reported as 31%, the Retention_time [4] is reported as 7.74 min and the EC50 [2] is reported as 0.39 nM. For the same molecule, the Activity [5] was “inactive” and the Ki [3] was 16.1 nM.
